ChEMBL document CHEMBL1123286 (J Med Chem, 1986)
Where a SMILES comes first, the peptide text is derived from it. [ ]: non-standard residue; d: D form.

Experiments:
[1] = system: Mus musculus; experiment: In vivo opioid activity was evaluated by determining analgesia in the mouse by the tail-flick test, Relative potency with respect to morphine intracerebroventricular route; assay type: functional
Outline: (§1)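 Mouse tail-flick analgesia in Swiss-Webster mice (23–25 g) with 55 °C water, compound given icv or sc in saline (4 μL). Cut-off was 10 s; %analgesia was computed from pre- and post-dose latencies. At least 10 animals per dose, with ED50 taken at peak activity.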

[2] = system: Mus musculus; experiment: In vivo opioid activity was evaluated by determining analgesia in the mouse by the tail-flick test Relative potency with respect to morphine when administered through subcutaneous route; assay type: functional; outline: as §1
[3] = system: Mus musculus; experiment: In vivo opioid activity was evaluated by determining analgesia in the mouse by the tail-flick test, when administered through subcutaneous route; assay type: functional; conditions: sc
Outline: (§2)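 Swiss-Webster mice (23–25 g), tail-flick test with 55 °C water as the stimulus. Compound was given icv or sc in saline (4 μL), with latency read before and at various times after dosing. Cut-off was 10 s. %analgesia = (T−T0)/(10−T0)×100. At least 10 animals per dose; ED50 taken at time of peak activity. Naloxone pretreatment 0.5–1 mg/kg sc.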

[4] = system: Mus musculus; experiment: In vivo opioid activity was evaluated by determining analgesia in the mouse by the tail-flick test when administered through intracerebroventricular route; assay type: functional; outline: as §2
[5] = molecular target: Opioid receptors; mu/kappa/delta; experiment: In vitro opioid inhibitory activity against in guinea pig ileum; assay type: functional, tissue-based, Cavia porcellus
[6] = system: Mus musculus; experiment: In vivo opioid activity was evaluated by determining analgesia in the mouse by the tail-flick test, relative potency with respect to morphine intracerebroventricular route; assay type: functional; outline: as §1
[7] = system: Mus musculus; experiment: In vivo opioid activity was evaluated by determining analgesia in the mouse by the tail-flick test, when administered through Subcutaneous route; assay type: functional; conditions: sc; outline: as §2
[8] = system: Mus musculus; experiment: In vivo opioid activity was evaluated by determining analgesia in the mouse by the tail-flick test when administered through intra cerebro ventricular route; conditions: Cardiac ventricle
[9] = system: Mus musculus; experiment: In vivo opioid activity was evaluated by determining analgesia in the mouse by the tail-flick test. Relative potency with respect to morphine when administered through subcutaneous route; assay type: functional; outline: as §1
[10] = system: Mus musculus; experiment: In Vivo opioid activity was evaluated by determining analgesia in the mouse by the tail-flick test when administered through intra cerebro ventricular route; assay type: functional; outline: as §2
[11] = molecular target: Opioid receptors; mu/kappa/delta (Homo sapiens, UniProt P41145+P41143+P35372); experiment: In vitro inhibitory activity against opioid activity in guinea pig ileum, relative to H-Tyr-D-MetO-Phe-Gly-NH2; assay type: tissue-based; conditions: Cavia porcellus, target entry is the homologue from another species
[12] = system: Mus musculus; experiment: In vivo opioid activity was evaluated by determining analgesia in the mouse by the tail-flick test, relative potency with respect to morphine intra cerebro ventricular route; assay type: functional; outline: as §1

Opioid receptors; mu/kappa/delta (Homo sapiens, UniProt P41145+P41143+P35372), sequence (P35372 whole entry, looked up): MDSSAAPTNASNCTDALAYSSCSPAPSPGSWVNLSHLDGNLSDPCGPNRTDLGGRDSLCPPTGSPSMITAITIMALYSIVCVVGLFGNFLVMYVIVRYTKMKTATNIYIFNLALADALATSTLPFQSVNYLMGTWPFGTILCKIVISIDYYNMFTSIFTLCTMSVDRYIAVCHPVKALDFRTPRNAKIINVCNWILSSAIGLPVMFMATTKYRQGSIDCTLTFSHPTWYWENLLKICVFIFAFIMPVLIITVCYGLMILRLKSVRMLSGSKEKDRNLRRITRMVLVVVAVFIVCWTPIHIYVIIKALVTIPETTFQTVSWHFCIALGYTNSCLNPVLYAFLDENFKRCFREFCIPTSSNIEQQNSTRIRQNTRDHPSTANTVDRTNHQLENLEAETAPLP
Opioid receptors; mu/kappa/delta (Homo sapiens, UniProt P41145+P41143+P35372), sequence (P41143 whole entry, looked up): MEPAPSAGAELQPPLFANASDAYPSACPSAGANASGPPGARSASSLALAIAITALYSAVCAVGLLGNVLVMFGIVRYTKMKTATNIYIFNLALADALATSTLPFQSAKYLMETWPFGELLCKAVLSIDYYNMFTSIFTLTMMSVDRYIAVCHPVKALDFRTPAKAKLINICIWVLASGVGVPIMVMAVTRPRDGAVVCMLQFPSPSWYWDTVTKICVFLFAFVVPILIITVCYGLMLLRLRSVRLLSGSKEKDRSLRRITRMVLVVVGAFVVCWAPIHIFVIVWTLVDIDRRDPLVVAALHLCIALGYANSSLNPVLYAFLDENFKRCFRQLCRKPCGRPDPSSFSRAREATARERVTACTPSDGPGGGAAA
Opioid receptors; mu/kappa/delta (Homo sapiens, UniProt P41145+P41143+P35372), sequence (P41145 whole entry, looked up): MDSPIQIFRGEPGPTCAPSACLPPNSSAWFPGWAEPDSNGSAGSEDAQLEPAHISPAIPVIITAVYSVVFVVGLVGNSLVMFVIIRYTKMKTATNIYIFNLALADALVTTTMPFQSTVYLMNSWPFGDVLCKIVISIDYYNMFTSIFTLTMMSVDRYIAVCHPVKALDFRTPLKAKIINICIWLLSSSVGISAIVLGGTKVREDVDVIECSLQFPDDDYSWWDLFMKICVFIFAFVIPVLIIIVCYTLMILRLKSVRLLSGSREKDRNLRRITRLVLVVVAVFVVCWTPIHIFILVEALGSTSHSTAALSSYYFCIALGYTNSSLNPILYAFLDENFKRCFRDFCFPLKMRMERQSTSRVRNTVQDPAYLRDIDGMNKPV

Row | Structure (SMILES) | Relative potency [2] | ED50 [3] [µmol/kg] | ED50 [4] [pmol/mouse] | IC50 [5] [nM] | Relative potency [6] | ED50 [7] [µmol/kg] | also measured
1 | C[S+]([O-])CC[C@@H](NC(=O)[C@@H](N)Cc1ccc(O)cc1)C(=O)N[C@@H](Cc1ccccc1)C(=O)NCC(=O)NCc1ccccc1 (some centres undefined) | 3.1 | 3.51 | 18.1 | 21 | – | – | Relative potency [1]: 167
2 | CC(NC(=O)CNC(=O)[C@H](Cc1ccccc1)NC(=O)[C@@H](CC[S+](C)[O-])NC(=O)[C@@H](N)Cc1ccc(O)cc1)c1ccccc1 (some centres undefined) | 1.8 | 5.81 | 83.6 | 72.1 | 36 | – | –
3 | C[S+]([O-])CC[C@@H](NC(=O)[C@@H](N)Cc1ccc(O)cc1)C(=O)N[C@@H](Cc1ccccc1)C(=O)NCC(=O)NC12CC3CC(CC(C3)C1)C2 (some centres undefined) | 2.8 | – | 30.4 | 22 | 100 | 3.93 | –
4 | C[S+]([O-])CC[C@@H](NC(=O)[C@@H](N)Cc1ccc(O)cc1)C(=O)N[C@@H](Cc1ccccc1)C(=O)NCC(N)=O (some centres undefined) | – | 0.65 | 1.97 | – | – | – | –
5 | CN1CC[C@]23c4c5ccc(O)c4O[C@H]2[C@@H](O)C=C[C@H]3[C@H]1C5 [MORPHINE] | – | – | – | – | – | – | ED50 [8]: 3030 µmol/kg
6 | CN(CC(=O)NC12CC3CC(CC(C3)C1)C2)C(=O)[C@H](Cc1ccccc1)NC(=O)[C@@H](CC[S+](C)[O-])NC(=O)[C@@H](N)Cc1ccc(O)cc1 (some centres undefined) | 2.3 | – | 60.6 | 25.5 | 50 | 4.82 | –
7 | CSCC[C@@H](NC(=O)[C@@H](N)Cc1ccc(O)cc1)C(=O)N[C@@H](Cc1ccccc1)C(=O)NCC(N)=O (H-Y[dM]FG-NH2) | – | – | – | 97.6 | – | 12.1 | Relative potency [9]: 0.9; ED50 [10]: 87.5 µmol/kg; Relative potency [11]: 0.1; Relative potency [12]: 35
